Results from different studies.
Each line is one published result; the experiments were not run side by side.
Observed: cell growth or viability

With `Cc1[nH]c(/C=C2\C(=O)Nc3ccc(S(=O)(=O)N(C)c4cccc(Cl)c4)cc32)c(C)c1C(=O)N1CCN(C)CC1` the IC50 was 5190 nM (BJ; 72 h).
`COc1cccc2c1C(=O)c1c(O)c3c(c(O)c1C2=O)C[C@@](O)(C(=O)CO)C[C@@H]3O[C@H]1C[C@H](N)[C@H](O)[C@H](C)O1` gave an IC50 of 0.22 µg/mL (WI-38 VA13; MTT; 48 h).
`CC(C)C(=O)Nc1ccc([N+](=O)[O-])c(C(F)(F)F)c1` gave an IC50 of over 50000 nM (IOSE-144; CCK-8; 48 h).
`O=C(N/N=C/c1c(O)ccc2ccccc12)c1cc(-c2ccc3ccccc3c2)n[nH]1` gave an IC50 of 20400 nM (1205Lu; MTS; 24 h).
For `CC(=O)O[C@H]1C(=O)[C@@]2(C)[C@H]([C@H](OC(=O)c3ccccc3)[C@]3(O)C[C@H](OC(=O)[C@H](O)[C@@H](NC(=O)c4ccccc4)c4ccccc4)C(C)=C1C3(C)C)[C@]1(OC(C)=O)CO[C@@H]1C[C@@H]2O`, the IC50 was 1 µg/mL (LN-18).
For `Cc1cccc(-n2ncc(Br)c(Br)c2=O)c1`, the IC50 was 310 nM (NCI-H2444; resazurin; 96 h).
For `C[C@@H](Oc1cc(-c2cnn(C3CCNCC3)c2)cnc1N)c1c(Cl)ccc(F)c1Cl`, the IC50 was 2500 nM (SW-1736; MTT; 72 h).
For `CC(C)C[C@H](NC(=O)[C@H](Cc1ccccc1)NC(=O)c1cnccn1)B(O)O`, the IC50 was 14 nM (HuTu80; ATP luminescence).
The IC50 of `COc1cc2c(Oc3ccc(NC(=O)C4(C(=O)Nc5ccc(F)cc5)CC4)cc3F)ccnc2cc1OCCCN1CCOCC1` is reported as 180 nM (BJ; 72 h).
With `Oc1ccc(Nc2nc(-c3ccc(Cl)cc3)cs2)cc1` the IC50 was over 100000 nM (1205Lu; MTS; 24 h).
For `Cc1cc(Nc2ncc(Cl)c(Nc3ccccc3S(=O)(=O)C(C)C)n2)c(OC(C)C)cc1C1CCNCC1`, the IC50 was 2600 nM (BJ; 72 h).
The IC50 of `C[C@H]1O[C@@H](n2cc(F)c(=O)[nH]c2=O)[C@H](O)[C@@H]1O` is reported as 16500 nM (IOSE-144; CCK-8; 48 h).
